Laboratory results: ChEMBL document CHEMBL3286300, “Fluorine modulates species selectivity in the triazolopyrimidine class of Plasmodium falciparum dihydroorotate dehydrogenase inhibitors” (J Med Chem, 2014)

Experiments:
[1] = Inhibition of C-terminal His6-tagged human DHODH (amino acid residues 30 to 396) L359A mutant expressed in Escherichia coli BL21 cells assessed as orotic acid production using dihydroorotate as substrate by direct assay in presence of oxygen depleting system
[2] = Inhibition of C-terminal His6-tagged human DHODH (amino acid residues 30 to 396) H56A mutant expressed in Escherichia coli BL21 cells assessed as orotic acid production using dihydroorotate as substrate by direct assay in presence of oxygen depleting system
Plasmodium falciparum = test: Antimalarial activity against Plasmodium falciparum 3D7 infected in RBC after 72 hrs by SYBR green dye based flow cytometry; format: functional, organism-based; conditions: 3D7, 72 h
[3] = Partition coefficient, log D of the compound at pH 7.4 by chromatography; format: physicochemical; conditions: octanol/water
How it was run: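 LogD at pH 7.4 estimated from chromatographic retention, compared against standards of known partition coefficient.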

[4] = molecular target: T1, Dihydroorotate dehydrogenase (Plasmodium falciparum, UniProt Q54A96); test: Inhibition of N-terminal His6-tagged recombinant Plasmodium falciparum DHODH (amino acid residues 158 to 569) expressed in Escherichia coli BL21 cells assessed as orotic acid production using dihydroorotate as substrate by DCIP dye-based assay
T1 sequence (Q54A96 whole entry): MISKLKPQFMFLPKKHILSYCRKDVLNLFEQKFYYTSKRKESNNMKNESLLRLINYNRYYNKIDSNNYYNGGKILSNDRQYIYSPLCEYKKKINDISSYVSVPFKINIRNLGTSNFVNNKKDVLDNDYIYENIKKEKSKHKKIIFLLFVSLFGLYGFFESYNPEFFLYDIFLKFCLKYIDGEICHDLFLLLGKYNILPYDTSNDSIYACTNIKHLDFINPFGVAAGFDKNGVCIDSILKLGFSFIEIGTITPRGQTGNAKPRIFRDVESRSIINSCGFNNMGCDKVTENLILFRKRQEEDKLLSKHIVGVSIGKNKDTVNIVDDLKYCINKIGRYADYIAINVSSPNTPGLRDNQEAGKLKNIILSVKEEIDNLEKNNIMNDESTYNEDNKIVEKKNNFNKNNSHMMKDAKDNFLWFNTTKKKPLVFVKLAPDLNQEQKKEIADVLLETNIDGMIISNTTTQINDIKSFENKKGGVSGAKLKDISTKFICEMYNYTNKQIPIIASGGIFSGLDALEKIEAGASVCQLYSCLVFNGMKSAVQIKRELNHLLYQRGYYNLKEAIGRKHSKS
How it was run: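 The assay buffer was 100 mM Hepes pH 8.0, 150 mM NaCl, 10% glycerol, 0.1% Triton, with 0.2 mM DHO, 0.02 mM CoQD and 0.12 mM DCIP. Runs started with 2–10 nM enzyme at 25 °C, reading A600 initial rates. Inhibitor was 0.01–100 μM in 3-fold steps, in triplicate. IC50 came from a three-parameter log[I]-response fit.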

[5] = Inhibition of C-terminal His6-tagged human DHODH (amino acid residues 30 to 396) R136A mutant expressed in Escherichia coli BL21 cells assessed as orotic acid production using dihydroorotate as substrate by direct assay in presence of oxygen depleting system
[6] = molecular target: T2, Dihydroorotate dehydrogenase (quinone), mitochondrial (Homo sapiens, UniProt Q02127); test: Inhibition of C-terminal His6-tagged human DHODH (amino acid residues 33 to 396) expressed in Escherichia coli BL21 cells assessed as orotic acid production using dihydroorotate as substrate by direct assay in presence of oxygen depleting system
[7] = molecular target: T1, Dihydroorotate dehydrogenase; test: Binding affinity to Plasmodium falciparum DHODH by isothermal titration calorimetry
How it was run: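 ITC at 30 °C in 10 mM Hepes pH 7.8, 20 mM NaCl, 5% glycerol, 1 mM LDAO, 0.2% DMSO. PfDHODH (5–10 μM) in the cell was titrated with 50 μM inhibitor. Triplicate runs.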

[8] = Inhibition of C-terminal His6-tagged human DHODH (amino acid residues 30 to 396) L46A mutant expressed in Escherichia coli BL21 cells assessed as orotic acid production using dihydroorotate as substrate by direct assay in presence of oxygen depleting system
[9] = Inhibition of dog DHODH (amino acid residues 48 to 414) expressed in Escherichia coli BL21 cells assessed as orotic acid production using dihydroorotate as substrate by DCIP dye-based assay; parameters: species or system Canis lupus familiaris
How it was run: (§1)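 Assay buffer 100 mM Hepes pH 8.0, 150 mM NaCl, 10% glycerol, 0.1% Triton, with 0.2 mM DHO, 0.02 mM CoQD and 0.12 mM DCIP. DCIP reduction read at 600 nm, 25 °C, started with 2–10 nM enzyme. Inhibitor 0.01–100 μM in 3-fold steps, triplicate. IC50 from a three-parameter fit of vi/vo.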

[10] = molecular target: T2, Dihydroorotate dehydrogenase (quinone), mitochondrial; test: Inhibition of C-terminal His6-tagged human DHODH (amino acid residues 30 to 396) expressed in Escherichia coli BL21 cells assessed as orotic acid production using dihydroorotate as substrate by DCIP dye-based assay; how it was run: as §1
[11] = molecular target: Dihydroorotate dehydrogenase (quinone), mitochondrial (Mus musculus, UniProt O35435); test: Inhibition of mouse DHODH (amino acid residues 30 to 396) expressed in Escherichia coli BL21 cells assessed as orotic acid production using dihydroorotate as substrate by DCIP dye-based assay; how it was run: as §1
[12] = molecular target: T3, Dihydroorotate dehydrogenase (quinone), mitochondrial (Rattus norvegicus, UniProt Q63707); test: Inhibition of rat DHODH (amino acid residues 30 to 396) expressed in Escherichia coli BL21 cells assessed as orotic acid production using dihydroorotate as substrate by DCIP dye-based assay; how it was run: as §1
BL21 [13] = test: Ratio of IC50 for C-terminal His6-tagged human DHODH (amino acid residues 30 to 396) L46A mutant expressed in Escherichia coli BL21 cells to IC50 for C-terminal His6-tagged wild type human DHODH (amino acid residues 30 to 396) expressed in Escherichia coli BL21 cells
BL21 [14] = test: Ratio of IC50 for C-terminal His6-tagged human DHODH (amino acid residues 30 to 396) L359A mutant expressed in Escherichia coli BL21 cells to IC50 for C-terminal His6-tagged wild type human DHODH (amino acid residues 30 to 396) expressed in Escherichia coli BL21 cells
BL21 [15] = test: Ratio of IC50 for C-terminal His6-tagged human DHODH (amino acid residues 30 to 396) R136A mutant expressed in Escherichia coli BL21 cells to IC50 for C-terminal His6-tagged wild type human DHODH (amino acid residues 30 to 396) expressed in Escherichia coli BL21 cells
BL21 [16] = test: Selectivity ratio of IC50 for C-terminal His6-tagged human DHODH (amino acid residues 30 to 396) expressed in Escherichia coli BL21 cells to IC50 for N-terminal His6-tagged recombinant Plasmodium falciparum DHODH (amino acid residues 158 to 569) expressed in Escherichia coli BL21 cells
[17] = molecular target: T3, Dihydroorotate dehydrogenase (quinone), mitochondrial; test: Binding affinity to rat DHODH by isothermal titration calorimetry
How it was run: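 Run at 30 °C in 10 mM Hepes pH 7.8, 20 mM NaCl, 5% glycerol, 1 mM LDAO, 0.2% DMSO. Rat DHODH (5–8 μM) in the cell, titrated with 50 μM inhibitor. Triplicate runs, analysed with NITPIC and SEDPHAT.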

Sequence of Dihydroorotate dehydrogenase (quinone), mitochondrial (Mus musculus, UniProt O35435) (O35435 whole entry, the tested form may be a part): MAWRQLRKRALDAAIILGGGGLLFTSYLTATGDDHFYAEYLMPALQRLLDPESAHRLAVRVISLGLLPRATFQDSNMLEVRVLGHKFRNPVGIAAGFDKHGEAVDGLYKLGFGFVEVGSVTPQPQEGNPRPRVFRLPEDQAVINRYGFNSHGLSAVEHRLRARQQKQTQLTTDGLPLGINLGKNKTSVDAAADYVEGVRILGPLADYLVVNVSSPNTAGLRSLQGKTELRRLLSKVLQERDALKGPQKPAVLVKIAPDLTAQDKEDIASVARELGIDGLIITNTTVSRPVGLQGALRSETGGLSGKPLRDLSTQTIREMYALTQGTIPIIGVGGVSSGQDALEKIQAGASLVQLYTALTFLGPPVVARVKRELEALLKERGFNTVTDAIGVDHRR
T2 sequence (Q02127 whole entry, the tested form may be a part): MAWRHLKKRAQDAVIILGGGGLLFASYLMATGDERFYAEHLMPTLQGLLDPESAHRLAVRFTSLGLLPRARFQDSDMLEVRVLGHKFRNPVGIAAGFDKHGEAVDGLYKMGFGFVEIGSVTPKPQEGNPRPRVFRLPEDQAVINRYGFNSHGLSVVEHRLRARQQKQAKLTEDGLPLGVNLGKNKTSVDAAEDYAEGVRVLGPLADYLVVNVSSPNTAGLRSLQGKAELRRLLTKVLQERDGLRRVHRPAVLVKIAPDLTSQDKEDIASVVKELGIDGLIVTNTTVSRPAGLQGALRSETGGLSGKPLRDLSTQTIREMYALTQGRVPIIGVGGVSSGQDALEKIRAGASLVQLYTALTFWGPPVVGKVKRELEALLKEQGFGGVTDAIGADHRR
T3 sequence (Q63707 whole entry, the tested form may be a part): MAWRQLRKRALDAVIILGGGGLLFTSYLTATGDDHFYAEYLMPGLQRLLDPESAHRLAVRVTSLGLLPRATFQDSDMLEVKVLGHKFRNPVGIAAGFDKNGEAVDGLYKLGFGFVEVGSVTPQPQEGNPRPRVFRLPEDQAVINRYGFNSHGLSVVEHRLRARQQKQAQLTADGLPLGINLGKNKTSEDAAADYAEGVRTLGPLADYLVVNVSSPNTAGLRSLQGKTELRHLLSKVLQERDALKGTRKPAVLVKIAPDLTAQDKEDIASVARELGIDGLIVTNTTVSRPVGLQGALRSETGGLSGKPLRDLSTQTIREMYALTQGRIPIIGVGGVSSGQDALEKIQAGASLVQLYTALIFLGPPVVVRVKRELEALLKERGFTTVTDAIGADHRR

Structure (SMILES)	IC50 [1]	IC50 [2]	IC50 (Plasmodium falciparum)	logD [3]	IC50 [4]	IC50 [5]	IC50 [6]	Kd [7]	IC50 [8]	IC50 [9]	IC50 [10]	IC50 [11]	IC50 [12]	Ratio IC50 (BL21 [13])	Ratio IC50 (BL21 [14])	Ratio IC50 (BL21 [15])	Ratio IC50 (BL21 [16])	Kd [17]
Cc1cc(Nc2ccc(C(F)(F)F)cc2)n2nc(C(C)(F)F)nc2n1	> 100 µM	> 100 µM	0.0036 µM	4.05	0.046 µM	> 100 µM	> 100 µM	0.027 µM	> 100 µM	> 100 µM	> 100 µM	–	–	–	–	–	–	–
Cc1cc(Nc2ccc(C(F)(F)F)cc2)n2ncnc2n1	–	–	–	3.55	–	–	–	–	–	> 100 µM	–	> 100 µM	–	–	–	–	–	–
Cc1cc(Nc2ccc(C(F)(F)F)c(F)c2)n2nc(C(C)(F)F)nc2n1	> 100 µM	67 µM	0.0039 µM	4.25	0.035 µM	> 100 µM	45 µM	0.0098 µM	> 100 µM	7.2 µM	17 µM	1.6 µM	0.8 µM	–	–	–	–	–
Cc1cc(Nc2cc(F)c(C(F)(F)F)c(F)c2)n2nc(C(F)(F)F)nc2n1	35 µM	0.9 µM	0.0018 µM	5.01	0.022 µM	> 100 µM	2.1 µM	0.0096 µM	> 100 µM	0.32 µM	1.6 µM	0.088 µM	0.049 µM	50	10	50	–	–
Cc1cc(Nc2cc(F)c(C(F)(F)F)c(F)c2)n2ncnc2n1	–	–	–	–	–	–	–	–	–	> 100 µM	> 100 µM	> 30 µM	37 µM	–	–	–	> 769	–
Cc1cc(Nc2cc(F)c(C(F)(F)F)c(F)c2)n2nc(C(C)(F)F)nc2n1	> 100 µM	5.3 µM	0.012 µM	4.46	0.02 µM	> 100 µM	2.7 µM	0.0051 µM	> 100 µM	0.7 µM	2.1 µM	0.18 µM	0.13 µM	50	> 50	50	100	0.048 µM
Cc1cc(Nc2ccc(C(F)(F)F)cc2)n2nc(C(F)(F)F)nc2n1	–	–	0.0063 µM	–	–	–	–	–	–	86 µM	> 100 µM	9.7 µM	3.5 µM	–	–	–	–	–
